An excerpt weighted towards active compounds, which were near 1.9% of everything screened.
LEDGF integ inh: blocks HIV-1 LEDGF/p75-dependent DNA integration | TR-FRET IN-LEDGF/p75 DNA integration, Eu/Cy5 | 0.64% of 370,000 active | inhibition, % at 3.7 µM | AID 743269;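 active = inhibition above the screen-wide mean plus 3 SD, cut at about 13% in these data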;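 also: signal is the Cy5 over europium emission ratio at 671 and 618 nm; 0% = plate median of compound wells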
MBD2 DNA inh: inhibitors of human MBD2 binding to methylated oligonucleotide | TR-FRET | 0.31% of 370,000 active | AID 686964 | inhibition, % at 4.4 µM | Q9UBB5; in the data active = inhibition above about 13%
UHRF1 MBD2 ctr: UHRF1 methyl-DNA binding inhibition; inhibition, % at 4.4 µM; UHRF1 binding to methylated oligo, TR-FRET; 0.75% of 370,000 active; AID 687016; in the data active = inhibition above about 21%;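 also: UHRF1 SRA domain binding a hemimethylated CpG hairpin DNA probe; 0% = median of test compound wells and 100% = reference inhibitor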
Rin1 Abl inh: inhibitors of human Rin1-Abl protein interaction; 0.4% of 360,000 active; TR-FRET Rin1/Abl binding, biochemical; inhibition, % at 7.35 µM; AID 588664; in the data active = inhibition above about 5%, passing the limit was not always enough
TDP2 inh: TDP2 (human) inhibition, absorbance primary screen; recombinant TDP2, T5PNP hydrolysis, p-nitrophenol absorbance 415 nm; inhibition, % at 12.8 µM; 0.34% of 370,000 active;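 active = inhibition above the mean of all tested compounds plus 3 SD, set per campaign, cut at about 25% in these data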;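 also: 0% = DMSO with enzyme and 100% = buffer with substrate but no TDP2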
Target sequence (O95551 whole entry, looked up): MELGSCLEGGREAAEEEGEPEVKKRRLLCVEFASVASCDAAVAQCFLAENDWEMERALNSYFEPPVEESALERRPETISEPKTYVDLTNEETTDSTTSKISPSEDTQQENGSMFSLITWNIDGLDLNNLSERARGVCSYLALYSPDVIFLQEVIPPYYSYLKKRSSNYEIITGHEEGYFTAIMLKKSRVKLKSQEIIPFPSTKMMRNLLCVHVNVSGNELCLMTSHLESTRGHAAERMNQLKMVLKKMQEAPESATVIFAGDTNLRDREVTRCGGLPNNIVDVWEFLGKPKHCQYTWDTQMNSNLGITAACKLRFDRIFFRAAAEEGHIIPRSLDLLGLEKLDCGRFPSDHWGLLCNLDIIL
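System: recombinant human TDP2 / Amount: 120 nM TDP2 per well / Also added: 5 mM T5PNP chromogenic substrate / Doses: 12.8 µM single point, 1% DMSO / Incubation: 2 h at 37 °C / Detection: p-Nitrophenol epi absorbance / Evaluation: % inhibition relative to enzyme-containing and enzyme-free wells / Repeats: singlicate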
TDP2 inh conf: confirmation of human TDP2 inhibitors | shares compounds with TDP2 inh | recombinant human TDP2, absorbance read-out | inhibition, % at 12.8 µM | 22% of 1,100 active | AID 743263; in the data active = inhibition above about 25%;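 also: 0% = vehicle with enzyme and 100% = no enzyme buffer only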
IN multimer act: activates HIV-1 integrase multimerization in LEDGF counter-screen; shares compounds with LEDGF integ inh; TR-FRET HIV-1 integrase multimerization, biochemical; activation, % at 7.7 µM; 17% of 2,000 active; AID 1053131; in the data active = activation above about 8.9%
TRFRET interf: counter-screen for LEDGF/p75 integration inhibitors: TR-FRET optical interference; AID 1053135; inhibition, % at 7.7 µM; 2,000 tested, under 10 active; shares compounds with LEDGF integ inh; TR-FRET optical interference counterscreen, HIV-1 IN multimerization;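 active = inhibition above the mean over all tested compounds plus 3 SD, which no compound reached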;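 also: 0% = integrase with antibodies and DMSO and 100% = antibodies without integrase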
IN-LEDGF confirm: confirmation of HIV-1 LEDGF/p75-dependent integration inhibitors. shares compounds with LEDGF integ inh. TR-FRET LEDGF/p75-dependent HIV-1 integration, biochemical. inhibition, % at 3.7 µM. 36% of 2,000 active. AID 1053136; in the data active = inhibition above about 14%
Starred values were filed as active, the others as inactive; . = no result shown.

SMILES	LEDGF integ inh	MBD2 DNA inh	UHRF1 MBD2 ctr	Rin1 Abl inh	TDP2 inh	TDP2 inh conf	others
Cc1cc(Br)cc(C=Nc2ccc(N3CCOCC3)cc2)c1O	26*	-4	0	0	34*	-8	IN multimer act=3;TRFRET interf=-13;IN-LEDGF confirm=17*
Cc1oc2c(cc(NS(=O)(=O)c3ccc(Cl)cc3)c3ccccc32)c1C(=O)O	0	2	-4	-2	11	.
C/C=C/COC(=O)c1[nH]c2c(c1C)C(=O)CC(c1ccco1)C2 (configuration not stated)	18*	10	20	-1	5	.	IN multimer act=5;TRFRET interf=-16;IN-LEDGF confirm=21*
O=C(O)CSc1cc(NS(=O)(=O)c2ccc(Br)cc2)c2ccccc2c1O	25*	-9	-6	2	70*	56*	IN multimer act=1;TRFRET interf=-2;IN-LEDGF confirm=51*
CC(NC(=O)Nc1ccc(O)cc1)(C(F)(F)F)C(F)(F)F	20*	-7	-1	1	28*	19	IN multimer act=4;TRFRET interf=-15;IN-LEDGF confirm=-4
O=C1C=C(O)c2[nH]c(=O)ccc2C1=O	26*	-10	10	-2	41*	42*	IN multimer act=30*;TRFRET interf=-106;IN-LEDGF confirm=51*
Cc1cccc(COCC(Cc2ccccc2)N2CCN(C(=O)c3ccc(Cl)c(Cl)c3)CCC2=O)c1 (configuration not stated)	2	5	3	10	-15	.
C[C@H]1O[C@@H](n2c3ccc(Cl)cc3c3ccc4c5cc(Cl)ccc5[nH]c4c32)[C@H](O)[C@H](O)[C@H]1O	0	0	1	.	1	.
COc1cccc(N2CCN(CC(=O)NCc3c(F)cccc3F)CC2)c1	1	0	-1	.	-1	.
CN(C)c1cc(Cl)c2nonc2c1N	26*	10	12	-4	66*	54*	IN multimer act=1;TRFRET interf=-4;IN-LEDGF confirm=11
COc1ccccc1C(=O)Nc1c(C(=O)N2CCN(C)CC2)oc2ccccc12	-1	3	-2	5	22	.
C[C@@H]1O[C@@H](n2c3ccc(Cl)cc3c3ccc4c5cc(Cl)ccc5[nH]c4c32)[C@H](O)[C@H](O)[C@H]1O	2	-1	1	.	-9	.
O=C1c2ccccc2C(=O)c2c1cccc2-n1nnc2ccccc21	0	-2	0	3	0	.
O=C(NCc1ccccc1)C1Nc2ccc(OC(F)(F)F)cc2C2C=CCC12 (configuration not stated)	22*	-3	-2	3	-3	.	IN multimer act=1;TRFRET interf=-2;IN-LEDGF confirm=-8
O=C(/C=C/c1ccc(O)cc1)c1ccc(NC2=C(N3CCCCC3)C(=O)c3ccccc3C2=O)cc1	15*	-5	9	-3	49*	45*	IN multimer act=4;TRFRET interf=-13;IN-LEDGF confirm=30*
Cc1ccc(/C=N/Nc2nncn2N)cc1	65*	-2	11	-2	78*	2	IN multimer act=-3;TRFRET interf=11;IN-LEDGF confirm=4
C=CCNC(=S)N/N=C/c1ccc(-c2ccc(Br)cc2)o1	-1	0	-1	-3	5	.
C[n+]1c(-c2ccccc2)cc2c(=Cc3ccc([N+](=O)[O-])cc3)c3ccccc3n21	25*	-10	5	7	37*	46*	IN multimer act=7;TRFRET interf=-25;IN-LEDGF confirm=48*
CCCCCn1c(=O)[nH]c2cc(C(=O)NC3CCN(Cc4ccccc4)CC3)ccc2c1=O	-6	-1	2	0	1	.
Cc1cc(/C=c2\sc3nc4ccccc4n3c2=O)c(C)n1-c1ccc(C(=O)O)cc1	1	4	4	4	5	.
CCOP(=O)(OCC)C(NC(=O)Nc1ccc(Cl)cc1)C(N)=O (configuration not stated)	1	-6	3	0	45*	-5
Cc1ccc(S(=O)(=O)NC(=O)C2(C)CCN2C(=O)Cc2ccc(Cl)cc2Cl)cc1 (configuration not stated)	-3	-4	1	0	2	.
O=[N+]([O-])c1cc([N+](=O)[O-])c2nonc2c1Nc1ccc(O)cc1	15*	-13	-3	0	25*	7	IN multimer act=6;TRFRET interf=-20;IN-LEDGF confirm=3
O=C1C(N2CCOCC2)=C(n2nnc3ccccc32)C(=O)c2ccccc21	40*	-14	-4	-12	50*	64*	IN multimer act=3;TRFRET interf=-11;IN-LEDGF confirm=45*
